Measurements: ChEMBL document CHEMBL1136806, “Synthesis and in vitro and in vivo antimalarial activity of N1-(7-chloro-4-quinolyl)-1,4-bis(3-aminopropyl)piperazine derivatives” (J Med Chem, 2003)

Assays:
[1] = Partition coefficient was determined by dividing the concentration of compound in 1-octanol by concentration in aqueous phase at pH 7.4; type: physicochemical; conditions: 1-octanol/aqueous phase, read-out: Log D7.4
[2] = Partition coefficient was determined by dividing the concentration of compound in 1-octanol by concentration in aqueous phase at pH 5.0; type: physicochemical; conditions: 1-octanol/aqueous phase, read-out: Log D5.0
[3] = test system: MRC5; experiment: Cytotoxicity was tested on human diploid embryonic lung cell line (MRC-5) (in vitro); type: functional
[4] = test system: Plasmodium falciparum; experiment: In vitro antimalarial activity against Plasmodium falciparum FcB1; type: functional, organism-based
Summary of the method: (§1)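 Asynchronous P. falciparum FcB1 cultures in human erythrocytes (0.5% parasitemia, 1% hematocrit) were exposed to serial dilutions for 24 h at 37 °C. [3H]-hypoxanthine was then added. Incorporation was compared with drug-free controls, DMSO ≤0.1%. IC50 came from the concentration–response curve, reported as mean ± SD of three experiments.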

[5] = test system: MRC5; experiment: Cytotoxicity of compound was tested on human diploid embryonic lung cell line (MRC-5); type: functional
[6] = test system: Plasmodium falciparum; experiment: Antimalarial activity against Plasmodium falciparum FcB1; type: functional, organism-based; summary of the method: as §1
[7] = Vacuolar accumulation ratio was determined; type: functional
Summary of the method: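 Calculated, not measured: Henderson–Hasselbalch-derived equation using predicted pKa values, assuming vacuolar pH 5.0 and external pH 7.4.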

Row | SMILES | logD [1] | CC50 [3] | IC50 [4] | further results
1 | CCCCN(CCCC)CCCN1CCN(CCCNc2ccnc3cc(Cl)ccc23)CC1 | 1.92 | – | – | logD [2]: -1.75
2 | O=C(NCCCN1CCN(CCCNc2ccnc3cc(Cl)ccc23)CC1)C1CC1 | > 2.78 | – | – | logD [2]: -0.23
3 | Clc1ccc2c(NCCCN3CCN(CCCN(CCc4ccccc4)CCc4ccccc4)CC3)ccnc2c1 | – | 1 µM | 0.0262 µM | –
4 | Clc1ccc2c(NCCCN3CCN(CCCN(CC4CC4)CC4CC4)CC3)ccnc2c1 | 1.16 | – | – | logD [2]: < -2.78
5 | Clc1ccc2c(NCCCN3CCN(CCCNc4ccnc5cc(Cl)ccc45)CC3)ccnc2c1 | – | – | – | CC50 [5]: < 1 µM; IC50 [6]: 0.023 µM
6 | CCN(CC)CCCC(C)Nc1ccnc2cc(Cl)ccc12 (stereo not drawn) [CHLOROQUINE] | – | – | – | CC50 [5]: 50 µM; VAR [7]: 53600
7 | Clc1ccc2c(NCCCN3CCN(CCCNCc4ccnc5ccccc45)CC3)ccnc2c1 | – | 1.2 µM | 0.0741 µM | –
8 | CCCC(=O)NCCCN1CCN(CCCNc2ccnc3cc(Cl)ccc23)CC1 | 1.06 | – | – | –
9 | O=C(NCCCN1CCN(CCCNc2ccnc3cc(Cl)ccc23)CC1)c1cccc(Oc2ccccc2)c1 | – | 5 µM | 0.0208 µM | VAR [7]: 29500
10 | COc1ccc(CN(CCCN2CCN(CCCNc3ccnc4cc(Cl)ccc34)CC2)Cc2ccc(OC)cc2)cc1 | – | 1 µM | 0.0096 µM | –
11 | O=C(NCCCN1CCN(CCCNc2ccnc3cc(Cl)ccc23)CC1)c1ccc([N+](=O)[O-])cc1 | > 2.78 | – | – | logD [2]: 0.31
12 | Clc1ccc2c(NCCCN3CCN(CCCNCCc4ccccc4)CC3)ccnc2c1 | – | 5 µM | 0.0185 µM | –
13 | COc1ccc(C(=O)NCCCN2CCN(CCCNc3ccnc4cc(Cl)ccc34)CC2)cc1 | – | 4 µM | 0.0202 µM | –
14 | O=C(Cc1ccccc1)NCCCN1CCN(CCCNc2ccnc3cc(Cl)ccc23)CC1 | – | 4 µM | 0.0674 µM | –
